According to ChEMBL document CHEMBL1147937, “Kinesin spindle protein (KSP) inhibitors. Part V: discovery of 2-propylamino-2,4-diaryl-2,5-dihydropyrroles as potent, water-soluble KSP inhibitors, and modulation of their basicity by beta-fluorination to overcome cellular efflux by P-glycoprotein” (Bioorg Med Chem Lett, 2007):

What was measured:
[1] = target: T1, Kinesin-like protein KIF11 (Homo sapiens, UniProt P52732); experiment: Inhibition of KSP
T1 sequence (P52732 whole entry): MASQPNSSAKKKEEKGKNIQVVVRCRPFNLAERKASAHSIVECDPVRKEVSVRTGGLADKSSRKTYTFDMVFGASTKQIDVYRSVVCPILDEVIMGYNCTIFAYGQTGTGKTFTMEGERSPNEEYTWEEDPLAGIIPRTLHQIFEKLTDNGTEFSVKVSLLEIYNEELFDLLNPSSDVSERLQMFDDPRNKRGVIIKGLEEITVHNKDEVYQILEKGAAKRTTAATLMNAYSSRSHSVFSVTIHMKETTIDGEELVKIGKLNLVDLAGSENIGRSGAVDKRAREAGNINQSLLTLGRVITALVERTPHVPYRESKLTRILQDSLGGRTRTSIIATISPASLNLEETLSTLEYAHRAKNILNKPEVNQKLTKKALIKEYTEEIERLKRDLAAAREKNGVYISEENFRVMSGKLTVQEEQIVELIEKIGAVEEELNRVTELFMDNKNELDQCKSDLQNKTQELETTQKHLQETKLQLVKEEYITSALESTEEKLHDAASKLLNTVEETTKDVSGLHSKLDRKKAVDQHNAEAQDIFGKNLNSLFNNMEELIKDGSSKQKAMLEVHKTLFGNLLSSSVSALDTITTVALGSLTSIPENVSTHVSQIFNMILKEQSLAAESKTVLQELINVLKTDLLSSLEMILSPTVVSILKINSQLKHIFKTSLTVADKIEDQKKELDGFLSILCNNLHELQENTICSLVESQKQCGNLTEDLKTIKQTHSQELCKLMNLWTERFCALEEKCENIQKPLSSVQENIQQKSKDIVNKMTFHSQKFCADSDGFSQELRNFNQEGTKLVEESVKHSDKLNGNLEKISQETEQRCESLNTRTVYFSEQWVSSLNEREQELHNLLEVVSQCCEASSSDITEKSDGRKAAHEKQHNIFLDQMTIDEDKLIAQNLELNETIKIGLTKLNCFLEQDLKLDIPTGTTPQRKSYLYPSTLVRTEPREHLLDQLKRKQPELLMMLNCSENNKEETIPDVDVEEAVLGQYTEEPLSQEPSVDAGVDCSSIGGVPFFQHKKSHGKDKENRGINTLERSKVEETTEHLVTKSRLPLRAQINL

[2] = Partition coefficient, log P of the compound; assay type: physicochemical; conditions: octanol/water
[3] = Ratio of IC50 for human KBV1 cells to human KB31 cells after 16 hrs; assay type: cell-based; conditions: KBV1 cells and KB31 cells, read-out: Ratio IC50
Outline: (§1)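 IC50 for induction of G2/M (mitotic) block was determined in two human epidermoid carcinoma lines: parental KB-3-1, which lacks Pgp, and KB-V-1. KB-V-1 was derived by culturing KB-3-1 with vinblastine and highly overexpresses Pgp. The MDR ratio is the quotient of the KB-V-1 IC50 over the KB-3-1 IC50.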

[4] = Dissociation constant, pKa of the compound; assay type: physicochemical
Outline: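 Ionization constant measured with an automated pKa titrator; the value is the average of n = 3 determinations.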

[5] = system: MDR1; experiment: Efflux ratio of permeability from basolateral to apical over apical to basolateral side of the […] cell transfected with MDR1 by monolayer transport assay; assay type: ADME, cell-based; conditions: LLC-PK1
Outline: (§2)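 Monolayer transport assay in LLC-PK1 cells transfected with the human MDR1 gene. The efflux ratio is basolateral-to-apical over apical-to-basolateral transport. Passive permeability is reported in 10^-6 cm/s.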

[6] = target: T1, Kinesin-like protein KIF11; experiment: Inhibition of KSP in KB31 cells; assay type: cell-based; outline: as §1
[7] = target: T1, Kinesin-like protein KIF11; experiment: Inhibition of KSP in KBV1 cells overexpressing Pgp; assay type: cell-based; outline: as §1
[8] = Solubility in 0.1 M citrate at pH 4.0; assay type: physicochemical; conditions: 0.1 M citrate buffer
Outline: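 Aqueous solubility measured on the free-base form in 0.1 M citrate, with an initial pH of 4.0.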

[9] = target: Voltage-gated inwardly rectifying potassium channel KCNH2 (Homo sapiens, UniProt Q12809); experiment: Inhibition of hERG expressed in CHO cells by cell voltage clamp assay; assay type: toxicity, cell-based
Sequence of Voltage-gated inwardly rectifying potassium channel KCNH2 (Q12809 whole entry): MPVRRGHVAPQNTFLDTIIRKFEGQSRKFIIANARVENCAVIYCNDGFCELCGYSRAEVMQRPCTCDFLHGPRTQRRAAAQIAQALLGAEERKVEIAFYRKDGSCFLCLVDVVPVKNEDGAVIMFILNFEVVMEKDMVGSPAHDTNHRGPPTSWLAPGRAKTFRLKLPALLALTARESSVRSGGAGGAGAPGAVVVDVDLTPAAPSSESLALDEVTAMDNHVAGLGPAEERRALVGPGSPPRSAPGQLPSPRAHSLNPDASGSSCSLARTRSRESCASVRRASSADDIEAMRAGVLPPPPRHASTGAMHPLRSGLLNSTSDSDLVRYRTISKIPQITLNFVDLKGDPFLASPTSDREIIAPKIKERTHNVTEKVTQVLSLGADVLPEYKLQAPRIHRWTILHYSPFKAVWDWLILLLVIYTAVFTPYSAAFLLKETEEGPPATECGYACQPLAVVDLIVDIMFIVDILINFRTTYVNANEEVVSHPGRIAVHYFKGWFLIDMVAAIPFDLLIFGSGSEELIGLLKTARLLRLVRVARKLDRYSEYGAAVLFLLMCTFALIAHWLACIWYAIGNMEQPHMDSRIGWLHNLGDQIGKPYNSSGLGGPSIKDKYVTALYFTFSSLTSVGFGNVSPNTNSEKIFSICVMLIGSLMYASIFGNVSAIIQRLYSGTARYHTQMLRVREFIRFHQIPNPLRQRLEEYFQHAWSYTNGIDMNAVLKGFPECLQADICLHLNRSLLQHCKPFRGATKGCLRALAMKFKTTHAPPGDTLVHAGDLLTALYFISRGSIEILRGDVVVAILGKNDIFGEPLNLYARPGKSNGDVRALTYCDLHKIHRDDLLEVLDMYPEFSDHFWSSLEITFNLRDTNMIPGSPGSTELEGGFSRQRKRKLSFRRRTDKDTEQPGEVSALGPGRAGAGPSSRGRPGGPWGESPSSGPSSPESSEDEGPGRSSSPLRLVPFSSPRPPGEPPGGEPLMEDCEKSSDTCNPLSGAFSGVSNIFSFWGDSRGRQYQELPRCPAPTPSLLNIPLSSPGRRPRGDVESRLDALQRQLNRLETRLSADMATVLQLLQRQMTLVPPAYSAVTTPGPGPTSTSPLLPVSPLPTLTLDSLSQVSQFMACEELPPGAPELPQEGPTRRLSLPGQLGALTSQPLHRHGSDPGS

[10] = system: MDR1; experiment: Permeability across LLCPK1 cells expressing MDR1 gene; assay type: ADME, cell-based; conditions: human, LLC-PK1; read-out: permeability; outline: as §2

Row | IC50 [1] [µM] | logP [2] | pKa [4] | efflux ratio [5] | IC50 [6] [µM] | IC50 [7] [µM] | solubility [8] [mg/mL] | Papp [10] [×10⁻⁶ cm/s] | SMILES | selectivity ratio at 16 h [3] | IC50 [9] [µM]
1 | – | – | 10.3 | – | – | – | > 12 | – | CN(C)C(=O)N1N=C(c2cc(F)ccc2F)C[C@@]1(CCCN)c1ccccc1 | 490 | 19.3
2 | 0.0022 | 1.1 | 10.3 | 18.5 | – | 28 | > 12 | 4 | CN(C)C(=O)N1CC(c2cc(F)ccc2F)=C[C@@]1(CCCN)c1ccccc1 | 1200 | 7.1
3 | 0.0102 | 2.6 | 8.8 | – | – | – | – | – | CN(C)C(=O)N1CC(c2cc(F)ccc2F)=C[C@@]1(CCCNCCF)c1ccccc1 | 32 | –
4 | 0.0102 | 1.6 | 10.7 | – | – | – | – | – | CCNCCC[C@@]1(c2ccccc2)C=C(c2cc(F)ccc2F)CN1C(=O)N(C)C | > 135 | –

The remaining lines, values behind:

Row | SMILES | IC50 [1] [µM] | logP [2] | pKa [4] | efflux ratio [5] | IC50 [6] [µM] | IC50 [7] [µM] | solubility [8] [mg/mL] | Papp [10] [×10⁻⁶ cm/s] | selectivity ratio at 16 h [3] | IC50 [9] [µM]
5 | CN(C)C(=O)N1CC(c2cc(F)ccc2F)=C[C@@]1(CCCNCC(F)(F)F)c1ccccc1 | 0.11 | > 3.2 | 5.2 | – | – | – | – | – | 1 | –
6 | CN(C)C(=O)N1CC(c2cc(F)ccc2F)=C[C@@]1(CC[C@H](N)C(F)F)c1ccccc1 | 0.0052 | 3.2 | – | 2.5 | 0.024 | 0.123 | > 10 | 38 | 5 | 15.9
7 | CN(C)C(=O)N1CC(c2cc(F)ccc2F)=C[C@@]1(CCCNCC(F)F)c1ccccc1 | 0.0121 | 3.4 | 7 | – | – | – | – | – | 3 | –
